Measurements reported in ChEMBL document CHEMBL1153560, “In vitro activities of doripenem and six comparator drugs against 423 aerobic and anaerobic bacterial isolates from infected diabetic foot wounds” (2008).
Values after ≈ are worked out from the molar mass of the structure shown.

Experiments:
Assay type in all cases: functional
Proteus vulgaris [1] = test: Antibacterial activity against Proteus vulgaris isolated from patient with diabetic foot infection assessed as percent resistant isolates after 18 to 24 hrs by broth microdilution method
Summary of the method: (§1)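 Aerobes subcultured on Trypticase soy blood agar, then broth microdilution in cation-adjusted Mueller-Hinton broth. Trays prepared in-house with twofold dilutions and stored at −70°C. Overnight colonies suspended to about 5 × 10^5 CFU/ml final. Read after 18 to 24 h at 37°C. QC strains included S. aureus ATCC 29213 and E. coli ATCC 25922.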

[2] = tested on: Corynebacterium aurimucosum; test: Antibacterial activity against Corynebacterium aurimucosum isolated from patient with diabetic foot infection assessed as percent resistant isolates after 48 hrs by broth microdilution method
Summary of the method: (§2)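 Isolates subcultured on Trypticase soy blood agar. Broth microdilution in cation-adjusted Mueller-Hinton broth with lysed horse blood, using in-house twofold dilution trays stored at −70°C. Inoculum from overnight colonies at about 5 × 10^5 CFU/ml final. Read after 18 to 24 h at 37°C, up to 48 h for some Corynebacterium strains.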

Corynebacterium jeikeium [3] = test: Antibacterial activity against Corynebacterium jeikeium isolated from patient with diabetic foot infection assessed as percent resistant isolates after 48 hrs by broth microdilution method; summary of the method: as §2
[4] = tested on: Corynebacterium minutissimum; test: Antibacterial activity against Corynebacterium minutissimum isolated from patient with diabetic foot infection assessed as percent resistant isolates after 48 hrs by broth microdilution method; summary of the method: as §2
Corynebacterium accolens = test: Antibacterial activity against Corynebacterium accolens isolated from patient with diabetic foot infection assessed as percent resistant isolates after 48 hrs by broth microdilution method; summary of the method: as §2
Corynebacterium simulans [5] = test: Antibacterial activity against Corynebacterium simulans isolated from patient with diabetic foot infection assessed as percent resistant isolates after 48 hrs by broth microdilution method; summary of the method: as §2
[6] = tested on: Staphylococcus haemolyticus; test: Antibacterial activity against Staphylococcus haemolyticus isolated from patient with diabetic foot infection after 18 to 24 hrs by broth microdilution method
[7] = tested on: Staphylococcus lugdunensis; test: Antibacterial activity against Staphylococcus lugdunensis isolated from patient with diabetic foot infection after 18 to 24 hrs by broth microdilution method
Summary of the method: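 Subcultured on Trypticase soy blood agar, then broth microdilution in cation-adjusted Mueller-Hinton broth. Trays were made in-house with serial twofold drug dilutions and stored at −70°C. Inoculum was colonies from overnight growth, final approximately 5 × 10^5 CFU/ml. MIC was read after 18 to 24 h at 37°C. QC strains: S. aureus ATCC 29213 and E. coli ATCC 25922.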

Streptococcus agalactiae = test: Antibacterial activity against Streptococcus agalactiae isolated from patient with diabetic foot infection after 18 to 24 hrs by broth microdilution method
Summary of the method: (§3)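 Streptococcal isolates were subcultured on Trypticase soy blood agar. Broth microdilution used cation-adjusted Mueller-Hinton broth with lysed horse blood, in in-house trays of serial twofold drug dilutions stored at −70°C. Overnight colonies were suspended to a final inoculum of approximately 5 × 10^5 CFU/ml. MIC was read after 18 to 24 h incubation at 37°C.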

[8] = tested on: Streptococcus dysgalactiae subsp. equisimilis; test: Antibacterial activity against Streptococcus dysgalactiae subsp. equisimilis isolated from patient with diabetic foot infection after 18 to 24 hrs by broth microdilution method; summary of the method: as §3
Streptococcus pyogenes = test: Antibacterial activity against Streptococcus pyogenes isolated from patient with diabetic foot infection after 18 to 24 hrs by broth microdilution method; summary of the method: as §3
Corynebacterium xerosis = test: Antibacterial activity against Corynebacterium xerosis isolated from patient with diabetic foot infection assessed as percent resistant isolates after 48 hrs by broth microdilution method; summary of the method: as §2
Staphylococcus aureus [9] = test: Antibacterial activity against methicillin-resistant Staphylococcus aureus isolated from patient with diabetic foot infection assessed as percent resistant isolates after 18 to 24 hrs by broth microdilution method
Summary of the method: (§4)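 Isolates grown on Trypticase soy blood agar, then tested by broth microdilution in unsupplemented cation-adjusted Mueller-Hinton broth. In-house trays held serial twofold drug dilutions and were stored at −70°C. Overnight colonies were suspended to a final inoculum near 5 × 10^5 CFU/ml, and trays read after 18–24 h at 37°C. QC strains: S. aureus ATCC 29213, E. coli ATCC 25922.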

Staphylococcus aureus [10] = test: Antibacterial activity against methicillin-sensitive Staphylococcus aureus isolated from patient with diabetic foot infection assessed as percent resistant isolates after 18 to 24 hrs by broth microdilution method; summary of the method: as §4
[11] = tested on: Streptococcus dysgalactiae subsp. equisimilis; test: Antibacterial activity against Streptococcus dysgalactiae subsp. equisimilis isolated from patient with diabetic foot infection assessed as percent resistant isolates after 18 to 24 hrs by broth microdilution method
Summary of the method: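 Streptococci subcultured on Trypticase soy blood agar and tested by broth microdilution in cation-adjusted Mueller-Hinton broth with lysed horse blood. In-house twofold dilution trays stored at −70°C. About 5 × 10^5 CFU/ml final inoculum from overnight colonies. Read after 18 to 24 h at 37°C.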

[12] = tested on: Corynebacterium aurimucosum; test: Antibacterial activity against Corynebacterium aurimucosum isolated from patient with diabetic foot infection after 48 hrs by broth microdilution method
Summary of the method: (§5)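 Isolates were subcultured on Trypticase soy blood agar. Broth microdilution used cation-adjusted Mueller-Hinton broth with lysed horse blood, in-house trays of twofold drug dilutions stored at −70°C. Colonies from overnight growth gave a final inoculum of about 5 × 10^5 CFU/ml. Trays were read after 18 to 24 h at 37°C, up to 48 h for some strains.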

Corynebacterium jeikeium [13] = test: Antibacterial activity against Corynebacterium jeikeium isolated from patient with diabetic foot infection after 48 hrs by broth microdilution method; summary of the method: as §5
Corynebacterium simulans [14] = test: Antibacterial activity against Corynebacterium simulans isolated from patient with diabetic foot infection after 48 hrs by broth microdilution method; summary of the method: as §5
Escherichia coli [15] = test: Antibacterial activity against Escherichia coli isolated from patient with diabetic foot infection assessed as percent resistant isolates after 18 to 24 hrs by broth microdilution method; summary of the method: as §1
Providencia rettgeri [16] = test: Antibacterial activity against Proteus rettgeri isolated from patient with diabetic foot infection assessed as percent resistant isolates after 18 to 24 hrs by broth microdilution method; summary of the method: as §1
Pseudomonas aeruginosa [17] = test: Antibacterial activity against Pseudomonas aeruginosa isolated from patient with diabetic foot infection assessed as percent resistant isolates after 18 to 24 hrs by broth microdilution method; summary of the method: as §1
Escherichia coli [18] = test: Antibacterial activity against Escherichia coli isolated from patient with diabetic foot infection after 18 to 24 hrs by broth microdilution method
Summary of the method: (§6)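 Isolates were subcultured on Trypticase soy blood agar and tested by broth microdilution in cation-adjusted Mueller-Hinton broth. In-house trays of twofold drug dilutions were stored at −70°C. Overnight colonies gave a final inoculum of about 5 × 10^5 CFU/ml. Plates were read after 18 to 24 h at 37°C.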

Enterobacter cloacae = test: Antibacterial activity against Enterobacter cloacae isolated from patient with diabetic foot infection after 18 to 24 hrs by broth microdilution method; summary of the method: as §6
Proteus vulgaris [19] = test: Antibacterial activity against Proteus vulgaris isolated from patient with diabetic foot infection after 18 to 24 hrs by broth microdilution method; summary of the method: as §6
Providencia rettgeri [20] = test: Antibacterial activity against Proteus rettgeri isolated from patient with diabetic foot infection after 18 to 24 hrs by broth microdilution method; summary of the method: as §6
Pseudomonas aeruginosa [21] = test: Antibacterial activity against Pseudomonas aeruginosa isolated from patient with diabetic foot infection after 18 to 24 hrs by broth microdilution method; summary of the method: as §6

Compound: CCC[C@@H]1C[C@@H](C(=O)N[C@@H]([C@H]2O[C@H](SC)[C@H](O)[C@@H](O)[C@H]2O)[C@H](C)Cl)N(C)C1 [CLINDAMYCIN]
- Activity (Proteus vulgaris [1]): 0%
- Activity [2]: 100%
- Activity (Corynebacterium jeikeium [3]): 100%
- Activity [4]: 100%
- Activity (Corynebacterium accolens): 78%
- Activity (Corynebacterium simulans [5]): 78%
- MIC50 [6]: 0.125 µg/mL (≈ 0.294 µM)
- MIC90 [6]: 8 µg/mL (≈ 18.8 µM)
- MIC50 [7]: 0.125 µg/mL (≈ 0.294 µM)
- MIC90 [7]: > 64 µg/mL
- MIC50 (Streptococcus agalactiae): 0.125 µg/mL (≈ 0.294 µM)
- MIC90 (Streptococcus agalactiae): > 64 µg/mL
- MIC50 [8]: 0.125 µg/mL (≈ 0.294 µM)
- MIC90 [8]: > 64 µg/mL
- MIC50 (Streptococcus pyogenes): 0.125 µg/mL (≈ 0.294 µM)
- MIC90 (Streptococcus pyogenes): > 64 µg/mL
- Activity (Corynebacterium xerosis): 78%
- Activity (Staphylococcus aureus [9]): 39%
- Activity (Staphylococcus aureus [10]): 0%
- Activity [11]: 13%
- MIC50 [12]: > 64 µg/mL
- MIC90 [12]: > 64 µg/mL
- MIC50 (Corynebacterium jeikeium [13]): > 64 µg/mL
- MIC90 (Corynebacterium jeikeium [13]): > 64 µg/mL
- MIC50 (Corynebacterium simulans [14]): 2 µg/mL (≈ 4.71 µM)
- MIC90 (Corynebacterium simulans [14]): > 64 µg/mL

Compound: C[C@@H](O)[C@H]1C(=O)N2C(C(=O)O)=C(S[C@@H]3CN[C@H](CNS(N)(=O)=O)C3)[C@H](C)[C@H]12 [DORIPENEM]
- Activity (Escherichia coli [15]): 0%
- Activity (Proteus vulgaris [1]): 0%
- Activity (Providencia rettgeri [16]): 0%
- Activity (Pseudomonas aeruginosa [17]): 7%
- MIC50 [6]: 0.5 µg/mL (≈ 1.19 µM)
- MIC90 [6]: 16 µg/mL (≈ 38 µM)
- MIC50 [7]: 0.125 µg/mL (≈ 0.297 µM)
- MIC90 [7]: 0.125 µg/mL (≈ 0.297 µM)
- MIC50 (Streptococcus agalactiae): ≤ 0.015 µg/mL
- MIC90 (Streptococcus agalactiae): 0.03 µg/mL (≈ 0.0713 µM)
- MIC50 [8]: ≤ 0.015 µg/mL
- MIC90 [8]: ≤ 0.015 µg/mL
- MIC50 (Streptococcus pyogenes): ≤ 0.015 µg/mL
- MIC90 (Streptococcus pyogenes): ≤ 0.015 µg/mL
- Activity (Staphylococcus aureus [9]): 100%
- Activity (Staphylococcus aureus [10]): 0%
- Activity [11]: 0%
- MIC50 (Escherichia coli [18]): 0.03 µg/mL (≈ 0.0713 µM)
- MIC90 (Escherichia coli [18]): 0.03 µg/mL (≈ 0.0713 µM)
- MIC50 (Enterobacter cloacae): 0.06 µg/mL (≈ 0.143 µM)
- MIC90 (Enterobacter cloacae): 0.25 µg/mL (≈ 0.595 µM)
- MIC50 (Proteus vulgaris [19]): 0.125 µg/mL (≈ 0.297 µM)
- MIC90 (Proteus vulgaris [19]): 0.25 µg/mL (≈ 0.595 µM)
- MIC50 (Providencia rettgeri [20]): 0.125 µg/mL (≈ 0.297 µM)
- MIC90 (Providencia rettgeri [20]): 0.25 µg/mL (≈ 0.595 µM)
- MIC50 (Pseudomonas aeruginosa [21]): 0.25 µg/mL (≈ 0.595 µM)
- MIC90 (Pseudomonas aeruginosa [21]): 2 µg/mL (≈ 4.76 µM)
- MIC50 [12]: 1 µg/mL (≈ 2.38 µM)
- MIC90 [12]: 8 µg/mL (≈ 19 µM)
- MIC50 (Corynebacterium jeikeium [13]): 1 µg/mL (≈ 2.38 µM)
- MIC90 (Corynebacterium jeikeium [13]): 8 µg/mL (≈ 19 µM)
- MIC50 (Corynebacterium simulans [14]): 0.125 µg/mL (≈ 0.297 µM)
- MIC90 (Corynebacterium simulans [14]): 0.25 µg/mL (≈ 0.595 µM)
